A selection: hits, their analogues and other compounds. The true share with any hit is near 3%.
GC-A act: GC-A stimulated cGMP production enhancers – HEK293 GC-A cells, cGMP TR-FRET, EC30 ANP, primary screen; Atrial natriuretic peptide receptor 1 (Homo sapiens), P16066; 0% at EC30 ANP, 100% saturating ANP; activation, % at 10 µM; actives 0.14% (n = 370,000); in the data active = activation above about 40%
aDG glyco up: activators of alpha-DG glycosylation, primary screen, uHTS, Pro5-aDG cells, AlphaScreen | alpha-DG glycosylation AlphaScreen (IIH6); 0% Pro5, 100% B10-LARGE cell signal | activation, % at 10 µM | actives 0.22% (n = 360,000) | AID 624168, 2012;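 active = activation of at least 8% versus controls, or a plate z-score of at least 8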;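 also: Pro5 are CHO cells carrying HIG-tagged alpha-DG that lacks glycosylation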
GASC-1 inh: inhibitors of GASC-1 histone demethylase, primary screen, biochemical, fluorescence, DELFIA europium | Lysine-specific demethylase 4C (Homo sapiens), Q9H3R0 | GST-JMJD2C(1-420) H3K9me3 demethylation | inhibition, % at 2.35 µM | actives 0.069% (n = 330,000);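 active = more than half of a compound's replicate wells show inhibition beyond 50%, single wells judged on their own value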;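 also: signal counts dimethyl H3K9 product captured on neutravidin plate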
Hep lipid drop: inhibitors of hepatocyte lipid droplet formation, primary screen, imaging, high-throughput imaging, BODIPY stain. AML12 mouse hepatocytes, oleate lipid droplets. inhibition, % at 6.5 µM. actives 0.4% (n = 240,000);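 active = lipid droplet intensity inhibited by at least 50%, with more than 500 cells counted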
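Assay system: AML12 hepatocytes (mouse) / Also added: 100 µM oleic acid challenge / Times: overnight treatment with compound plus oleate / Detection: high-content imaging of BODIPY-stained droplets and DAPI nuclei / Evaluation: % inhibition of lipid droplet signal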
NR3A LBD binder: binders of NR3A ligand-binding domain, primary screen, biophysical, differential scanning fluorimetry, uHTS; Glutamate receptor ionotropic, NMDA 3A (GRIN3A) ligand-binding domain; NR3A LBD differential scanning fluorimetry, Tm shift; 0% = protein alone, 100% = glycine-bound protein; Tm shift relative to glycine control, % at 25 µM; actives 2.5% (n = 340,000); AID 1259313, 2017;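 active = melting temperature shift of at least 10% of the positive control shift, at one fixed dose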
GC-B act: human GC-B receptor activators, primary screen, HEK293 GC-B cells, cGMP TR-FRET, EC30 CNP; actives 0.11% (n = 370,000); Atrial natriuretic peptide receptor 2 (Homo sapiens), P20594; activation, % at 10 µM; 0% at EC30 CNP, 100% saturating CNP;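 active = activation at 10 µM reaching about 35% in either raw or pattern-adjusted values, limit read from the data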
A number is an active result; 0 = inactive; - = no result given.

SMILES	GC-A act	aDG glyco up	GASC-1 inh	Hep lipid drop	NR3A LBD binder	GC-B act
COc1ccc(-c2n[nH]c(C)c2-c2cnn(-c3ccccc3)c2)c(O)c1	0	0	0	0	0	0
O=C1c2ccccc2C(=O)N1CC(O)COc1cccc2ccccc12 (stereo not drawn)	0	0	-	-	-	0
Cc1cc(Cl)c(OCCOCCN2CCN(C)CC2)c(Br)c1	0	0	0	0	0	0
O=C(Nc1ccccc1Cl)c1cccs1	0	0	0	-	0	0
O=C(CSc1nc2ccccc2o1)Nc1ccc(Cl)cc1	0	0	0	0	19.4	0
O=C(Nc1ccc(Oc2ccc(NC(=O)Nc3ccccc3Cl)cc2)cc1)Nc1ccccc1Cl	0	0	0	0	22	0
CC(N)C(=O)NC(C(=O)NC(C)C(=O)Nc1cccc2ccccc12)C(C)C (stereo not drawn)	0	0	-	-	-	0
N#Cc1cc2ccccc2nc1SCC(=O)Nc1ccccc1N1CCOCC1	0	0	0	-	0	0
Cc1ccc(C(=O)/C=C/Nc2ccc3c(c2)OCO3)cc1	0	0	0	-	17	0
Cc1cc(C)nc(NS(=O)(=O)c2ccc(NC(=O)CN3C(=O)S/C(=C\c4ccccc4)C3=O)cc2)n1	0	0	0	0	11	0
N/C(=N/OC(=O)c1cccc([N+](=O)[O-])c1)c1cccc([N+](=O)[O-])c1	0	0	0	0	0	0
CCOC(=O)CC[C@@]1(C(=O)OCC)C[C@@H](CC(=O)N2CCOCC2)C(=O)N2CCCC=C21	0	-	-	-	-	0
C=C(C)COc1ccc(-c2n[nH]c(C)c2-c2ccc(OC)cc2)c(O)c1	0	0	0	-	12	0
O=C(O)c1cc(S(=O)(=O)N(Cc2ccccc2)c2ccc(Cl)cc2)ccc1Cl	0	0	0	0	39	0
CN1CCC(CNC(=O)Nc2csc3ccccc23)CC1	0	0	0	0	0	0
CCCC(=O)Nc1nc(C)c(-c2csc(Nc3ccccc3C)n2)s1	0	0	0	-	0	0
Cc1ccnc(Nc2nc(-c3ccc(O)c(O)c3)cs2)c1	0	0	0	0	39	0
COc1cccc(NCc2cc(=O)oc3cc(-c4ccccc4)c(O)cc23)c1	0	0	0	0	28	0
CC(C)C(=O)N1CCC1(C)C(=O)Nc1cccc(Oc2ccccc2)c1 (stereo not drawn)	0	0	-	-	-	0
Cc1ccc(NC(=O)CNC(=O)c2ccc(OC(F)F)cc2)cc1S(=O)(=O)N1CCCCCC1	0	0	-	-	12	0
O/C(=C\c1nc2ccccc2nc1/C=C(\O)c1ccccc1)c1ccccc1	-	0	0	0	22.4	-
CNc1ncn(-c2c(C)cccc2C)c(=O)n1	0	-	-	-	-	0
O=C(NCc1ccco1)c1cccc(Nc2nc3ccc(Br)cc3[nH]2)c1	0	0	0	0	13	0
COc1ccc(CCN2C(=O)C(Oc3ccccc3)C2c2ccc3c(c2)OCO3)cc1 (stereo not drawn)	0	0	0	0	11.6	0
Cc1ccc(NC(=S)Nc2ccc(C(C)C)cc2)cc1S(=O)(=O)N1CCCCCC1	0	0	0	0	28	0
SMILES	GC-A act	aDG glyco up	GASC-1 inh	Hep lipid drop	NR3A LBD binder	GC-B act
COC(=O)c1ccc(NC(=S)NCCc2ccccc2C)cc1	0	0	0	0	29	0
COc1ccc(N2CSC3=C(C#N)C(c4cccs4)CC(=O)N3C2)cc1 (stereo not drawn)	0	0	0	-	19	0
O=C(NCc1ccccn1)c1cn(Cc2ccccc2)nn1	0	0	64.1	-	0	0
O=C(Nc1ccc(Cl)c([N+](=O)[O-])c1)C(Sc1ccccc1)c1ccccc1 (stereo not drawn)	0	0	0	0	27.6	0
COc1ccc(NC(=O)Nc2ccc(F)c(F)c2)c(OC)c1	0	0	0	0	21.9	0
Cc1nc(N2CCN(C(=O)C3CCCCC3)CC2)c2c3c(sc2n1)CCCC3	0	-	-	-	-	0
O=C(Nc1ccc(F)cc1)OCc1cn(Cc2ccccc2F)nn1	0	-	-	-	-	0
CCOc1ccc(N/C=C/C(=O)c2ccccc2)c([N+](=O)[O-])c1	0	0	0	0	18	0
CS(=O)(=O)c1ccccc1C(=O)Nc1ccc(-c2nc3ccccc3o2)cc1	0	0	0	0	0	0
CCN(CC)CCCNc1nc2ccccc2c2[nH]c3ccc(OC)cc3c12	0	0	-	-	0	0
Cc1ccc(NC(=O)CNC(=O)c2cccs2)cc1S(=O)(=O)Nc1ccc(Cl)cc1	0	0	0	0	12	0
C#CCCN([C@@H](CC(C)C)C(=O)OC)S(=O)(=O)c1ccccc1Br	0	-	-	-	-	0
CC1=C(C(=O)N2CCOCC2)C(c2ccc(C)cc2)NC(=S)N1 (stereo not drawn)	59	0	0	0	0	65
COc1cc(N/N=C(\C)c2ccc(O)c(C)c2)nc(-c2ccccc2)n1	0	0	0	0	22	0
NS(=O)(=O)c1cccc(NC(=O)COc2ncnc3c2cnn3-c2ccccc2)c1	0	0	0	0	0	0
O=C(Nc1ccccc1)NN(C(=O)CCl)c1ccccc1	0	0	0	0	0	0
O=C(N/N=C/c1ccc([N+](=O)[O-])cc1)c1ccccc1OCc1ccccc1	0	0	0	0	0	0
COc1ccc(C(=O)/C=C(\Nc2ccc(Br)c(C)c2)c2ccc(OC)cc2OC)c(OC)c1	0	-	-	-	-	0
Cc1cccc(NC(=O)c2nc[nH]c2C(=O)NCCCCNC(=O)c2[nH]cnc2C(=O)Nc2cccc(C)c2)c1	0	0	0	-	13	0
Cc1ccc(Nc2c(-c3ccccc3)nc3cnccn23)cc1	48.7	0	0	0	0	0
Cc1nnsc1C(=O)Nc1ccc(Cl)cc1	0	0	0	0	0	0
O=C(NCC1COc2ccccc2O1)c1ccc(NC(=O)c2cccc(F)c2)cc1 (stereo not drawn)	0	-	-	-	-	0
O=S(=O)(NCC(Nc1ccc(Cl)cc1)c1ccccc1)c1ccc(Cl)cc1 (stereo not drawn)	0	0	0	0	28	0
O=C(O)c1ccc(S(=O)(=O)N2CCCc3ccccc32)cc1	0	0	0	0	0	0
O=C(Nc1cccc(Cl)c1)Nc1ccc2c(c1)C(=O)OC2	0	0	0	0	31	0
C[C@@H](C(=O)OCC(=O)c1ccc(F)c(F)c1)N1C(=O)C2CCCCC2C1=O (stereo partly drawn)	0	0	0	-	0	0
O[C@H](COc1cc(F)cc(F)c1)CN1CCC(C(O)(c2ccccc2)c2ccccc2)CC1	0	-	-	-	-	0
Cc1ccc(Cl)c(OCC(=O)Nc2ccc3c(c2)OCCO3)c1	0	0	0	0	0	0

Bioassay records deposited in PubChem by several laboratories.
